Measurements from ChEMBL document CHEMBL1142238, “Highly efficient ligands for dihydrofolate reductase from Cryptosporidium hominis and Toxoplasma gondii inspired by structural analysis” (J Med Chem, 2007).

How the values were obtained:
[1] = Inhibition of Cryptosporidium hominis DHFR-TS expressed in Escherichia coli
[2] = target: T1, Bifunctional dihydrofolate reductase-thymidylate synthase (Toxoplasma gondii, UniProt Q07422); assay: Inhibition of Toxoplasma gondii DHFR-TS
T1 sequence (Q07422 whole entry): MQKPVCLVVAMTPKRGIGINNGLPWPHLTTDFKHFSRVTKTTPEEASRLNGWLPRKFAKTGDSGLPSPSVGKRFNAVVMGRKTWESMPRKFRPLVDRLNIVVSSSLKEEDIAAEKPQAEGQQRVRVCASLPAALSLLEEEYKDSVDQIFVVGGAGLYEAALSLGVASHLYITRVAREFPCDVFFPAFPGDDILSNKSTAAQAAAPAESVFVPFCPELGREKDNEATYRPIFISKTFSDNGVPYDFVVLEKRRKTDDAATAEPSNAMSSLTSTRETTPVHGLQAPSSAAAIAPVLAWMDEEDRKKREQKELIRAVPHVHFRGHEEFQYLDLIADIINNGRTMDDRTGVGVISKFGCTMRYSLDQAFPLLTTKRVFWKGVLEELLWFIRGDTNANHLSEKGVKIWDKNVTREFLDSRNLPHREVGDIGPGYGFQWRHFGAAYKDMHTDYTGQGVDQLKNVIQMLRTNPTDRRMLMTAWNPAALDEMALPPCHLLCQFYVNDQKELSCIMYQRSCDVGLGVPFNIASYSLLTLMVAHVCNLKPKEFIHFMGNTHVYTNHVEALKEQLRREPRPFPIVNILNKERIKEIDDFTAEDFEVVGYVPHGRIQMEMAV

[3] = target: T2, Bifunctional dihydrofolate reductase-thymidylate synthase (Toxoplasma gondii) (UniProt Q07422); assay: Ligand efficiency at Toxoplasma gondii DHFR-TS relative to TMP
T2 sequence (whole entry): T1 sequence (Q07422 whole entry)

Cryptosporidium hominis [4] = assay: Ligand efficiency at Cryptosporidium hominis DHFR-TS relative to TMP
[5] = target: T2, Bifunctional dihydrofolate reductase-thymidylate synthase (Toxoplasma gondii); assay: Ligand efficiency at Toxoplasma gondii DHFR-TS
How it was run: (§1)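 Computed from the enzyme IC50 substituted for Kd: ΔG = (1.99 cal K^-1 mol^-1)(300 K)(ln IC50)(0.001 kcal/cal), divided by the number of non-hydrogen atoms.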

Cryptosporidium hominis [6] = assay: Ligand efficiency at Cryptosporidium hominis DHFR-TS; how it was run: as §1

Compound	IC50 [1]	IC50 [2]	Activity [3]	Activity (Cryptosporidium hominis [4])	Activity [5]	Activity (Cryptosporidium hominis [6])
COc1cc(CCc2cnc(N)nc2N)cc(OC)c1OC	> 1000 µM	90.2 µM				
COc1cc(/C=C/c2cnc(N)nc2N)cc(OC)c1OC	> 1000 µM					
COc1cc(C(O)C#Cc2c(C)nc(N)nc2N)cc(OC)c1OC (stereo unspecified)	141 µM	9.1 µM				
COc1cc(C(O)C#Cc2cnc(N)nc2N)cc(OC)c1OC (stereo unspecified)	194 µM					
COc1cc(CC#Cc2cnc(N)nc2N)cc(OC)c1OC	86.1 µM	21.7 µM	0.28	0.24		
COc1cc(CC#Cc2c(C)nc(N)nc2N)cc(OC)c1OC	10.2 µM	0.88 µM	0.35	0.29	0.35	0.29
COc1cc(C(C#Cc2c(C)nc(N)nc2N)OC)cc(OC)c1OC (stereo unspecified)	5 µM	0.55 µM				
COc1cc([C@H](C)C#Cc2c(C)nc(N)nc2N)cc(OC)c1OC	1.91 µM	0.013 µM				
COc1cc(C(C#Cc2cnc(N)nc2N)OC)cc(OC)c1OC (stereo unspecified)	133 µM	9.8 µM				
COc1cc(C(C)C#Cc2cnc(N)nc2N)cc(OC)c1OC (stereo unspecified)		3.1 µM				
COc1cc(Cc2cnc(N)nc2N)cc(OC)c1OC					0.33	0.32
CN(Cc1cnc2nc(N)nc(N)c2n1)c1ccc(C(=O)N[C@@H](CCC(=O)O)C(=O)O)cc1 [METHOTREXATE]	0.023 µM				0.33	0.32
COc1cc(C(C)C#Cc2c(C)nc(N)nc2N)cc(OC)c1OC (stereo unspecified)	0.169 µM	0.12 µM				
COc1cc([C@@H](C)C#Cc2c(C)nc(N)nc2N)cc(OC)c1OC	0.038 µM	0.0014 µM	0.49	0.41	0.49	0.41
